Source: PubChem (several laboratories)
This is a sample that favours compounds with a hit; in the whole collection about 2% have one here.
APJ antagonist: antagonists of human apelin receptor APJ, primary screen, CHO-K1 cells, beta-arrestin complementation, luminescence; inhibition, % at 20 µM; actives 0.32% (n = 330,000); AID 2521, 2010;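 active = inhibition above about 40% at 20 µM, limit read from the data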;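 note: cells challenged with 10 nM apelin-13 agonist together with compound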
Target sequence (P35414 whole entry, looked up): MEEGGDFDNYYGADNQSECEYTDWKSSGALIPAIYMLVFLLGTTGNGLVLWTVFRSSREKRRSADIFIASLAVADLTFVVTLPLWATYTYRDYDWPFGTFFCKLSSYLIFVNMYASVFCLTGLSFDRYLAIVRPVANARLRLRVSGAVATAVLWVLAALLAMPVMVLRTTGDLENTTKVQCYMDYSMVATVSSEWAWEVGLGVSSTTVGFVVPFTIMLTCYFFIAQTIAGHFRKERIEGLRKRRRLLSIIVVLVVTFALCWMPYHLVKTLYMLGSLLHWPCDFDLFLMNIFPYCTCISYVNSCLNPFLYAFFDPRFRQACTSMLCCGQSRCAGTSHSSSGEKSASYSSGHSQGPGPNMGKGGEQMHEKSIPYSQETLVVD
CXCR6 inh: CXCR6 receptor inhibitors, primary screen, cell-based, beta-arrestin, luminescence, CHO-K1 PathHunter, 1536-well; C-X-C chemokine receptor type 6 (Homo sapiens), O00574; inhibition, % at 20 µM; actives 0.36% (n = 360,000); in the data active = inhibition above about 34%, passing the limit was not always enough;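 note: antagonist mode with CXCL16 agonist at 10 nM final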
EBI2 antag: EBI2 receptor antagonists, beta-arrestin recruitment, primary screen, cell-based, luminescence, 7a,25-OHC stimulation, uHTS; G-protein coupled receptor 183 (Homo sapiens), P32249; 7a,25-OHC stimulated; actives 0.81% (n = 360,000); inhibition, % at 5 µM; in the data active = inhibition above about 38%;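 note: enzyme fragment complementation signal reports receptor beta-arrestin coupling in cells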
APJ agonist: agonists of human apelin receptor APJ, primary screen, CHO-K1 cells, PathHunter beta-arrestin, luminescence; 0% DMSO wells, 100% apelin; activation, % at 20 µM; AID 2520, 2010; actives 0.11% (n = 330,000);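 active = activation more than six SD over the plate average, tested at 20 µM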
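Assay system – PathHunter CHO-K1 APJ (AGTRL-1) beta-arrestin reporter cells · Compound – one dose, 20 µM compound, 1% DMSO · Timing – compound 90 min 25 °C, reagent 1 h · Measured by – luminescence from split beta-galactosidase complementation, Galacton Star/Emerald II substrate · Measure – beta-arrestin recruitment to APJ as agonist activity, luminescent signal · Benchmarks – DMSO vs Apelin-13 10 nM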
FXN GAA850 act: FXN promoter activators, primary screen, cell-based, luciferase luminescence, HEK293 lucGAA850 | HEK293 lucGAA850 FXN promoter luciferase reporter, 24 h; percent of 10 µM SAHA response | activation, % at 6 µM | actives 0.56% (n = 360,000);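 active = activation above the average of all compounds screened plus 3 SD, cutoff fixed separately per campaign, cut at about 7.5% in these data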
CCR6 antag: CCR6 receptor antagonists, primary screen, cell-based, CHO-K1, luminescence, beta-arrestin, uHTS; inhibition, % at 20 µM; actives 0.49% (n = 340,000); CHO-K1 CCR6 PathHunter beta-arrestin, CCL20-stimulated;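 active = compounds whose inhibition of the agonist-driven luminescence signal at 20 µM reaches about 50%, limit read from the data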;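 note: cells stimulated with CCL20 at 14 nM final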
APJ antag conf: APJ antagonists blocking beta-arrestin recruitment, confirmation, cell-based, luminescence, single concentration, uHTS hits | shares compounds with APJ antagonist | actives 66% (n = 950) | antagonist mode | AID 2766, 2010 | inhibition, % at 20 µM; in the data active = inhibition above about 50%
Large screens that a line does not name were inactive (follow-up assays come after a bar, where shown).

O=C(NCCc1cnc[nH]1)c1cccs1	APJ antagonist 43 | APJ antag conf inactive
NC(=O)c1ccc(NC(=O)COC(=O)CC2Sc3ccccc3NC2=O)cc1 (centres undefined)	none
CCCCN1C(=O)/C(=C2\SC(N3CCCCC3)=NC2=O)c2ccccc21	none
CCCCCCCc1ccc(C2NC(=S)NC3=C2C(=O)c2ccccc23)cc1 (centres undefined)	APJ antagonist 56 (no result: CXCR6 inh, EBI2 antag, FXN GAA850 act) | APJ antag conf inactive
Cc1ccc(C(=O)NCC(=O)OCC(=O)c2ccc(C)c([N+](=O)[O-])c2)cc1	APJ antagonist 55 | APJ antag conf 60
CCCOC(=O)C1=C(C)NC2=C(C(=O)CCC2)C1c1cccs1 (centres undefined)	none
Fc1cccc(Cl)c1/C=C/c1cnc2ccccc2n1	none
Cc1cc(C(=O)N/N=C/c2ccccn2)n[nH]1	none
CCOc1ccc(CCNC(=O)c2cccnc2N2CCCC2)cc1OCC	APJ antagonist 58 | APJ antag conf 52
O=C1OCC(CO)(CO)N=C1NNc1cc(Cl)ccc1Cl	APJ antagonist 69.8 | APJ antag conf 74.1
COC(=O)C(Cc1ccc(O)cc1)NC(=O)C(C)NC(=O)c1ccc(C(C)(C)C)cc1 (centres undefined)	none
CCc1noc(C)c1C(=O)NC1CC(C)(C)Cc2c1cnn2-c1ccccc1 (centres undefined)	APJ antagonist 41.2 (no result: CCR6 antag) | APJ antag conf inactive
O=C(CN1C(=O)C2C3CCC(C3)C2C1=O)OCC(=O)c1cccc([N+](=O)[O-])c1 (centres undefined)	APJ antagonist 61, CCR6 antag 62 | APJ antag conf 89
CCN(CC)C(=O)c1[nH]cnc1C(=O)Nc1ccccc1F	none (no result: APJ antagonist, APJ agonist, CCR6 antag)
Cc1ccc(Nc2nc(C)cc(C)c2C#N)c(C)c1	none (no result: APJ antagonist, APJ agonist, CCR6 antag)
Cc1cc([N+](=O)[O-])nn1CC(=O)NNC(=S)Nc1ccc([N+](=O)[O-])cc1	APJ antagonist 47.0 | APJ antag conf 70.4
O=C(NC(=S)Nc1cccc(Cl)c1N1CCCCC1)c1ccc2c(c1)OCCO2	APJ antagonist 44.5 | APJ antag conf inactive
Cc1ccc(C(=O)COC(=O)CNC(=O)C(c2ccccc2)c2ccccc2)cc1[N+](=O)[O-]	APJ antagonist 64, CCR6 antag 58 | APJ antag conf 67
O=C(OCc1ccccc1)N1CCC2CC1c1cc(-c3cc4ccccc4o3)ccc12 (centres undefined)	none (no result: APJ antagonist, APJ agonist, CCR6 antag)
CN(C)CCNC(=O)c1ccc2c(c1)N(Cc1ccc(F)cc1)CCS2	APJ antagonist 52 | APJ antag conf inactive
CC(C)Cc1nc2oc3c(Cl)ncnc3c2c2c1CCC2	APJ antagonist 40.8, EBI2 antag 48.3 | APJ antag conf 86.4
CC(C)CCN(C(=O)C1CCCC1)c1c(N)n(Cc2ccccc2)c(=O)[nH]c1=O	none
Cc1ccc(C(=O)COC(=O)CCN2C(=O)C3C4CCC(C4)C3C2=O)cc1[N+](=O)[O-] (centres undefined)	APJ antagonist 50 | APJ antag conf inactive
Nc1ccc(C(=O)N/N=C/c2sc(N3CCOCC3)nc2-c2ccccc2)cc1	none
Cc1ccc(C)c2nc3sc(C(=O)N4CCCc5ccccc54)c(N)c3cc12	APJ antagonist 59, EBI2 antag 75 | APJ antag conf 58
Cc1cc(N2C(=O)C(O)=C(C(=O)c3cc4ccccc4o3)C2c2cccc(Br)c2)no1 (centres undefined)	none
CC(C)(C)NC(=O)C1(C)CCC(=O)N1C1CC1 (centres undefined)	none (no result: APJ antagonist, APJ agonist, FXN GAA850 act, CCR6 antag)
Nc1ccc2c3c(ccc([N+](=O)[O-])c13)CC2	none (no result: APJ antagonist, APJ agonist, CCR6 antag)
O=c1c(N=Nc2ccc(O)cc2)c(-c2ccccc2)[nH]n1-c1ccc([N+](=O)[O-])cc1	APJ antagonist 54.1, CCR6 antag 52.0 | APJ antag conf inactive
Cc1ccc(NC(=O)Nc2ccc(Cl)c(Cl)c2)nc1	none
COCCNC(=O)C1CCCN(C(=O)c2ccc3ccccc3n2)CC1 (centres undefined)	none (no result: APJ antagonist, APJ agonist, CCR6 antag)
COCOCCn1cc(CN2CCS(=O)(=O)N(Cc3ccc(-c4ccc(Cl)nc4)cc3)C(C(C)C)C2=O)nn1 (centres undefined)	none (no result: APJ antagonist, APJ agonist, CCR6 antag)
O=C(Cc1ccccc1)NCC(=O)OCC(=O)c1ccc(Cl)c([N+](=O)[O-])c1	APJ antagonist 89, CXCR6 inh 48, CCR6 antag 91 | APJ antag conf 144
CCN(c1cccc(C)c1)S(=O)(=O)c1cc2c3c(c1)CCC(=O)N3CCC2	none
Cc1ccc(C(=O)COC(=O)CN2C(=O)C3C4CCC(C4)C3C2=O)cc1[N+](=O)[O-] (centres undefined)	APJ antagonist 49 | APJ antag conf inactive
ON1C2CCCCC2N(O)C1c1ccccc1C(F)(F)F (centres undefined)	APJ antagonist 48.2, CCR6 antag 56.3 | APJ antag conf inactive
COC(=O)c1[nH]c2cc(C)ccc2c1NC(=O)CN1CCOCC1	none
COc1ccccc1C(=O)Nc1ccc(Cc2ccncc2)cc1	none (no result: APJ agonist)
CN(CCOc1ccc(Cl)cc1)C(=O)Cc1ccc(S(=O)(=O)N2CCOCC2)s1	none
Oc1ccccc1/C=N/Nc1cc(N2CCCC2)nc(N2CCCC2)n1	APJ antagonist 42 | APJ antag conf inactive
O=C(CCN1C(=O)C2C3CC(C(Br)C3Br)C2C1=O)OCC(=O)c1cccc([N+](=O)[O-])c1 (centres undefined)	APJ antagonist 59, CCR6 antag 55 | APJ antag conf 100
O=[N+]([O-])c1ccc(N2CCN(S(=O)(=O)c3ccccc3)CC2)c2cccnc12	APJ antagonist 45.8, CCR6 antag 52.0 | APJ antag conf 64.7
C1=C(CCNCC2CC2)CCCC1	APJ antagonist 41 | APJ antag conf inactive
CCCOc1cccc(C2C(C(=O)c3cc4ccccc4o3)=C(O)C(=O)N2c2cc(C)on2)c1 (centres undefined)	APJ antagonist 47.1 | APJ antag conf inactive
CCOC(=O)c1[nH]c(C)c(C(=O)N(C)C)c1C	none
